Laboratory results taken from ChEMBL document CHEMBL4052629, “Scutellarin derivatives as apoptosis inducers: Design, synthesis and biological evaluation” (Eur J Med Chem, 2017).
Active and inactive are the calls of the source. The calls are words filed in the database; no cut-off is given here.

Legend:
HepG2 [1] = experiment: Induction of apoptosis in human HepG2 cells assessed as chromatin condensation at 0.3 to 0.6 uM after 48 hrs by Hoechst 33258 staining-based fluorescent microscopic analysis; type: functional, cell-based
Outline: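 HepG2 cells grown on coverslips were treated for 48 h at 0.3, 0.6 or 1.2 μM, then fixed in 4% paraformaldehyde for 10 min. After PBS washes, cells were stained with Hoechst 33258 for 5 min and washed again. Nuclear morphology was examined by fluorescence imaging at 350 nm excitation and 460 nm emission.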

HepG2 [2] = experiment: Cell cycle arrest in human HepG2 cells assessed as accumulation at S phase after 72 hrs by propidium iodide staining-based flow cytometric analysis; type: functional
Outline: (§1)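 Concentrations used were 0, 0.3, 0.6 and 1.2 μM in HepG2 and 0, 0.16, 0.31 and 1.25 μM in PC-3, with untreated cells as control, for 72 h. Cells were trypsinized, washed in PBS, fixed in cold ethanol at 4 °C overnight, then incubated 30 min in PBS containing RNase A and propidium iodide. DNA content was read by flow cytometry to give phase distribution.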

L02 [3] = experiment: Induction of apoptosis in human LO2 cells assessed as late apoptotic cells at 50 uM after 72 hrs by Annexin V-FITC/7-AAD or propidium iodide staining-based flow cytometric analysis (reference value: 0.11%); type: cell-based; conditions: l02, 72 h
L02 [4] = experiment: Induction of apoptosis in human LO2 cells assessed as necrotic cells at 50 uM after 72 hrs by Annexin V-FITC/7-AAD or propidium iodide staining-based flow cytometric analysis (reference value: 1.99%); type: cell-based; conditions: l02, 72 h
[5] = Induction of apoptosis in human LO2 cells assessed as viable cells at 1.2 uM after 72 hrs by Annexin V-FITC/7-AAD or propidium iodide staining-based flow cytometric analysis (reference value: 94.26%); type: cell-based, L02; conditions: read-out: Activity
HepG2 [6] = experiment: Induction of apoptosis in human HepG2 cells assessed as reduction in mitochondrial membrane potential at 0.6 uM after 48 hrs by JC-1 staining-based flow cytometric analysis (reference value: 1.6%); type: functional; design: scale not given: the % may be the effect or the level left
Outline: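 HepG2 cells cultured overnight, then incubated in triplicate with 0, 0.3, 0.6 or 1.2 μM, or vehicle, for 48 h. Stained with the cationic dye JC-1. Flow cytometry gave the percentage of cells with healthy versus collapsed mitochondrial membrane potential.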

HepG2 [7] = experiment: Induction of apoptosis in human HepG2 cells assessed as reduction in Hsp27 expression levels at 2 uM after 24 hrs by membrane-based sandwich immunoassay; type: functional, cell-based
Outline: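 HepG2 cells treated at 2 μM for 24 h; protein extracts prepared per the kit protocol. Relative levels of 35 apoptosis-related proteins measured with a human apoptosis antibody array.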

PC-3 [8] = experiment: Cell cycle arrest in human PC3 cells assessed as accumulation at G1 phase at 0.16 uM after 72 hrs by propidium iodide staining-based flow cytometric analysis (reference value: 53.36%); type: functional; outline: as §1
PC-3 [9] = experiment: Cell cycle arrest in human PC3 cells assessed as accumulation at G1 phase at 1.25 uM after 72 hrs by propidium iodide staining-based flow cytometric analysis (reference value: 53.36%); type: functional; outline: as §1
PC-3 [10] = experiment: Cell cycle arrest in human PC3 cells assessed as accumulation at S phase at 1.25 uM after 72 hrs by propidium iodide staining-based flow cytometric analysis (reference value: 36.46%); type: functional; outline: as §1
PC-3 [11] = experiment: Induction of apoptosis in human PC3 cells assessed as cell shrinkage at 0.16 to 1.25 uM after 48 hrs by Hoechst 33258 staining-based fluorescent microscopic analysis; type: functional
Outline: (§2)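 PC-3 cells grown on sterile cover slips were exposed to 0, 0.16, 0.31 or 1.25 μM, or vehicle, for 48 h. Then fixed with 4% paraformaldehyde for 10 min, washed twice in PBS, stained with Hoechst 33258 for 5 min and washed again. Nuclei imaged at 350 nm excitation and 460 nm emission.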

PC-3 [12] = experiment: Induction of apoptosis in human PC3 cells assessed as reduction in adherent cells at 0.16 to 1.25 uM after 48 hrs by Hoechst 33258 staining-based fluorescent microscopic analysis; type: functional, cell-based; outline: as §2
PC-3 [13] = experiment: Induction of apoptosis in human PC3 cells assessed as nuclear fragmentation at 0.16 to 1.25 uM after 48 hrs by Hoechst 33258 staining-based fluorescent microscopic analysis; type: functional, cell-based; outline: as §2
PC-3 [14] = experiment: Induction of apoptosis in human PC3 cells assessed as viable cells at 0.16 uM after 72 hrs by Annexin V-APC/7-AAD or propidium iodide staining-based flow cytometric analysis (reference value: 88.74%); type: functional; conditions: PC-3, 72 h, read-out: Activity
PC-3 [15] = experiment: Induction of apoptosis in human PC3 cells assessed as early apoptotic cells at 0.16 uM after 72 hrs by Annexin V-APC/7-AAD or propidium iodide staining-based flow cytometric analysis (reference value: 4.09%); type: functional
PC-3 [16] = experiment: Induction of apoptosis in human PC3 cells assessed as necrotic cells at 0.31 uM after 72 hrs by Annexin V-APC/7-AAD or propidium iodide staining-based flow cytometric analysis (reference value: 2.43%); type: functional
PC-3 [17] = experiment: Induction of apoptosis in human PC3 cells assessed as early apoptotic cells at 1.25 uM after 72 hrs by Annexin V-APC/7-AAD or propidium iodide staining-based flow cytometric analysis (reference value: 4.09%); type: functional
PC-3 [18] = experiment: Induction of apoptosis in human PC3 cells assessed as late apoptotic cells at 1.25 uM after 72 hrs by Annexin V-APC/7-AAD or propidium iodide staining-based flow cytometric analysis (reference value: 4.74%); type: functional
L02 [19] = experiment: Induction of apoptosis in human LO2 cells assessed as early apoptotic cells at 1.25 uM after 72 hrs by Annexin V-FITC/7-AAD or propidium iodide staining-based flow cytometric analysis (reference value: 3.65%); type: cell-based; conditions: l02, 72 h
PC-3 [20] = experiment: Induction of apoptosis in human PC3 cells assessed as reduction in mitochondrial membrane potential at 0.31 uM after 48 hrs by JC-1 staining-based flow cytometric analysis (reference value: 1.86%); type: functional; design: scale not given: the % may be the effect or the level left
Outline: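 After overnight culture, PC-3 cells were treated in triplicate with 0, 0.16, 0.31 or 1.25 μM, or vehicle, for 48 h. They were then loaded with JC-1, and the proportion with depolarized mitochondrial membrane potential was counted by flow cytometry.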

Row | SMILES | Activity (HepG2 [1]) | Activity (HepG2 [2]) | Activity (L02 [3]) [%] | Activity (L02 [4]) [%] | viability at 72 h, 1.2 µM [5] [%] | Activity (HepG2 [6]) [%] | Activity (HepG2 [7]) | Activity (PC-3 [8]) [%] | Activity (PC-3 [9]) [%] | Activity (PC-3 [10]) [%] | Activity (PC-3 [11]) | Activity (PC-3 [12]) | Activity (PC-3 [13]) | viability at 0.16 µM (PC-3 [14]) [%] | Activity (PC-3 [15]) [%] | Activity (PC-3 [16]) [%] | Activity (PC-3 [17]) [%] | Activity (PC-3 [18]) [%] | Activity (L02 [19]) [%] | Activity (PC-3 [20]) [%]
1 | O=C(NCCCOc1no[n+]([O-])c1S(=O)(=O)c1ccccc1)[C@H]1O[C@@H](Oc2cc3oc(-c4ccc(OCc5ccccc5)cc4)cc(=O)c3c(O)c2OCc2ccccc2)[C@H](O)[C@@H](O)[C@@H]1O | Active | Dose-dependent effect | 9.83 | 2.27 | 81.5 | 31.12 | Active |  |  |  |  |  |  |  |  |  |  |  |  | 
2 | COc1ccc(-c2cc(=O)c3c(O)c(OC)c(O[C@@H]4O[C@H](C(=O)NCCOc5no[n+]([O-])c5S(=O)(=O)c5ccccc5)[C@@H](O)[C@H](O)[C@H]4O)cc3o2)cc1 |  |  |  |  |  |  |  | 50.05 | 40.49 | 50.41 | Active | Active | Active | 79.1 | 3.71 | 2.76 | 14.91 | 43.54 | 17.35 | 35.91
